This note sets out measurements from ChEMBL document CHEMBL3045292, “Synthesis and herbicidal activity of 2-(7-fluoro-3-oxo- 3,4-dihydro-2H-benzo[b][1,4]oxazin-6-yl)isoindoline-1,3-diones” (J Agric Food Chem, 2005).

For data set [1], the system named is Triticum aestivum. Kind of data set: (§1) Phytotoxicity against Triticum aestivum (wheat) assessed as growth inhibition at 15 g/ha pre-emergence treatment measured after 15 days by crop-selectivity assay. Format: organism-based. The following applies: in vivo, other, 360 h.
In another data set the test system is Abutilon theophrasti. Kind of data set: Herbicidal activity against Abutilon theophrasti (velvetleaf) assessed as weed growth inhibition at post-emergence treatment […]. Format: functional, organism-based. Summed up:
(§2)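 Pot-grown plants in the greenhouse, in clay soil (pH 6.5, 1.6% organic matter, 37.3% clay, CEC 12.1 cmol/kg). Compound was made up as a 100 g/L emulsified concentrate (DMF, Tween-80), diluted in water and sprayed at 75 g ai/ha. Pre-emergence spraying was 24 h after sowing; post-emergence at two-leaf (dicots) or one-leaf (monocots) stage. Untreated and DMF controls. Percent growth inhibition scored visually 15 days post-treatment.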

The subject of data set [2] is Gossypium. The data set is described as follows: Phytotoxicity against Gossypium (cotton) assessed as growth inhibition at 150 g/ha pre-emergence treatment measured after 15 days by crop-selectivity assay. Format: organism-based. The following applies: in vivo, other, 360 h.
In a further data set the test system is Amaranthus blitum. Kind of data set: Herbicidal activity against Amaranthus blitum assessed as weed growth inhibition at 75 g/ha post-emergence treatment […]. The following applies: read-out: GI. The class given is functional. A digest of the protocol:
as §2

Data set [3] is described as follows: Phytotoxicity against Gossypium (cotton) assessed as growth inhibition at 7.5 g/ha post-emergence treatment measured after 15 days by crop-selectivity assay. Format: organism-based. The following applies: in vivo, read-out: GI.
Data set [4] concerns Triticum aestivum. The data set is described as follows: (§3) Phytotoxicity against Triticum aestivum (wheat) assessed as growth inhibition at 30 g/ha post-emergence treatment measured after 15 days by crop-selectivity assay. Format: organism-based. The conditions noted are these: in vivo, other, 360 h.
Data set [5] relates to Triticum aestivum. Kind of data set: (§4) Phytotoxicity against Triticum aestivum (wheat) assessed as growth inhibition at 15 g/ha post-emergence treatment measured after 15 days by crop-selectivity assay. Format: organism-based. The following applies: in vivo, other, 360 h.
Data set [6] concerns Glycine max. Kind of data set: (§5) Phytotoxicity against Glycine max (soybean) assessed as growth inhibition at 75 g/ha pre-emergence treatment measured after 15 days by crop-selectivity assay. Format: organism-based. The conditions noted are these: in vivo, other, 360 h.
Data set [7] in a line: Phytotoxicity against Brassica rapa subsp. oleifera assessed as growth inhibition at 7.5 g/ha post-emergence treatment measured after 15 days by crop-selectivity assay. The class given is organism-based. The conditions noted are these: in vivo, read-out: GI.
Data set [8] deals with Zea mays. The data set is described as follows: (§6) Phytotoxicity against Zea mays (maize) assessed as growth inhibition at 150 g/ha pre-emergence treatment measured after 15 days by crop-selectivity assay. Format: organism-based. The conditions noted are these: in vivo, other, 360 h. A digest of the protocol:
(§7)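 Compounds were formulated as 100 g/L emulsifiable concentrates, with DMF as solvent and Tween-80 as emulsifier, then diluted in water to the required rate. They were sprayed on pot-grown plants in a greenhouse, in clay soil (pH 6.5, 1.6% organic matter, 37.3% clay, CEC 12.1 cmol/kg). Untreated and DMF-treated plants served as controls. Percent growth inhibition was scored visually 15 days after treatment.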

Data set [9] is described as follows: Phytotoxicity against Zea mays (maize) assessed as growth inhibition at 7.5 g/ha post-emergence treatment measured after 15 days by crop-selectivity assay. Format: organism-based. The conditions noted are these: in vivo, read-out: GI. A digest of the protocol: as §7
For data set [10], the system named is Zea mays. The data set is described as follows: (§8) Phytotoxicity against Zea mays (maize) assessed as growth inhibition at 75 g/ha pre-emergence treatment measured after 15 days by crop-selectivity assay. Format: organism-based. The conditions noted are these: in vivo, other, 360 h. Summed up: as §7
Data set [11] concerns Oryza sativa. The data set is described as follows: (§9) Phytotoxicity against Oryza sativa (rice) assessed as growth inhibition at 7.5 g/ha pre-emergence treatment measured after 15 days by crop-selectivity assay. Format: organism-based. The conditions noted are these: in vivo, other, 360 h.
Data set [12] in a line: Phytotoxicity against Brassica rapa subsp. oleifera assessed as growth inhibition at 75 g/ha pre-emergence treatment measured after 15 days by crop-selectivity assay. The class given is organism-based. The conditions noted are these: in vivo, read-out: GI.
Data set [13] is described as follows: Phytotoxicity against Glycine max (soybean) assessed as growth inhibition at 7.5 g/ha post-emergence treatment measured after 15 days by crop-selectivity assay. The following applies: in vivo, read-out: GI. Format: organism-based.
Data set [14] concerns Glycine max. Kind of data set: Phytotoxicity against Glycine max (soybean) assessed as growth inhibition at 30 g/ha pre-emergence treatment measured after 15 days by crop-selectivity assay. The class given is organism-based. The conditions noted are these: in vivo, other, 360 h.
Data set [15] concerns Triticum aestivum. Kind of data set: (§10) Phytotoxicity against Triticum aestivum (wheat) assessed as growth inhibition at 30 g/ha pre-emergence treatment measured after 15 days by crop-selectivity assay. The class given is organism-based. The following applies: in vivo, other, 360 h. Summed up:
as §7

In data set [16] the test system is Gossypium. The data set is described as follows: Phytotoxicity against Gossypium (cotton) assessed as growth inhibition at 30 g/ha pre-emergence treatment measured after 15 days by crop-selectivity assay. The class given is organism-based. The following applies: in vivo, other, 360 h.
Data set [17] relates to Gossypium. Kind of data set: Phytotoxicity against Gossypium (cotton) assessed as growth inhibition at 7.5 g/ha pre-emergence treatment measured after 15 days by crop-selectivity assay. Format: organism-based. The following applies: in vivo, other, 360 h.
For data set [18], the system named is Triticum aestivum. Kind of data set: (§11) Phytotoxicity against Triticum aestivum (wheat) assessed as growth inhibition at 7.5 g/ha post-emergence treatment measured after 15 days by crop-selectivity assay. Format: organism-based. The following applies: in vivo, other, 360 h. Summed up: as §7
Data set [19] concerns Oryza sativa. Kind of data set: (§12) Phytotoxicity against Oryza sativa (rice) assessed as growth inhibition at 7.5 g/ha post-emergence treatment measured after 15 days by crop-selectivity assay. Format: organism-based. The following applies: in vivo, other, 360 h.
The nature of data set [20]: Phytotoxicity against Oryza sativa (rice) assessed as growth inhibition at 30 g/ha post-emergence treatment measured after 15 days by crop-selectivity assay. The class given is organism-based. The following applies: in vivo, read-out: GI.
Data set [21] can be described thus: Phytotoxicity against Oryza sativa (rice) assessed as growth inhibition at 30 g/ha pre-emergence treatment measured after 15 days by crop-selectivity assay. The following applies: in vivo, read-out: GI. Format: organism-based.
Data set [22] is described as follows: as §1. The class given is organism-based. The conditions noted are these: in vivo, 15 g/ha, read-out: GI.
Data set [23] can be described thus: as §3. Format: organism-based. The conditions noted are these: in vivo, 30 g/ha, read-out: GI.
The nature of data set [24]: as §4. The following applies: in vivo, 15 g/ha, read-out: GI. The class given is organism-based.
Data set [25] is described as follows: as §5. The following applies: in vivo, 75 g/ha, read-out: GI. Format: organism-based.
Data set [26] in a line: as §6. The class given is organism-based. The following applies: in vivo, 150 g/ha, read-out: GI. A digest of the protocol:
as §7

A short description of data set [27]: as §8. The class given is organism-based. The conditions noted are these: in vivo, 75 g/ha, read-out: GI. A digest of the protocol:
as §7

Data set [28] in a line: as §9. The conditions noted are these: in vivo, 7.5 g/ha, read-out: GI. Format: organism-based.
Data set [29] can be described thus: as §10. Format: organism-based. The following applies: in vivo, 30 g/ha, read-out: GI. Summed up:
as §7

A short description of data set [30]: as §11. The following applies: in vivo, 7.5 g/ha, read-out: GI. The class given is organism-based. Summed up: as §7
The nature of data set [31]: as §12. The class given is organism-based. The following applies: in vivo, 7.5 g/ha, read-out: GI.

Take `C#CCN1C(=O)COc2cc(F)c(N3C(=O)c4ccc(F)cc4C3=O)cc21`: the “growth inhibition (GI)” value in the data set with Triticum aestivum [1], in the data set on Gossypium [2], with Triticum aestivum [4], in the data set with Triticum aestivum [5], with Glycine max [6] and in the data set with Zea mays [8] was “Non-toxic” each time. Besides, the “growth inhibition (GI)” value in the data set with Zea mays [10], in the data set on Oryza sativa [11], with Glycine max [14], with Triticum aestivum [15], in the data set on Gossypium [16] and in the data set with Gossypium [17] was “Non-toxic” throughout. Further, the “growth inhibition (GI)” value in the data set with Triticum aestivum [18] and with Oryza sativa [19] was “Non-toxic” in each case. Further, in the data set with Abutilon theophrasti, the IC50 was 3.6 g/ha. Besides, the inhibition of growth at 75 g/ha in the data set with Amaranthus blitum is more than 80%. Besides, the inhibition at 360 h in data set [3] is more than 10%; in data set [7], more than 10%; in data set [9] it was 1%; in data set [12], more than 10%; in data set [13] it was more than 10%; in data set [20] it was more than 10%. Besides, the inhibition at 360 h in data set [21] was more than 10%.

As to `C#CCN1C(=O)COc2cc(F)c(N3C(=O)C4=C(CCCC4)C3=O)cc21` [FLUMIOXAZIN], the inhibition at 360 h in data set [22], in data set [3], in data set [23], in data set [24], in data set [25] and in [7] was more than 10% in each case. Moreover, the inhibition at 360 h in data set [26] is 1%; in data set [9], more than 10%; in data set [27] it was 1%; in data set [28], more than 10%; in [12], more than 10%; in [13], more than 10%. Further, the inhibition at 360 h in data set [29], in [30], in data set [31], in [20] and in [21] was more than 10% in each case. The IC50 in the data set on Abutilon theophrasti turned out to be 1 g/ha. For the same compound, the “growth inhibition (GI)” value with Gossypium [2], in the data set with Glycine max [14], in the data set on Gossypium [16] and in the data set with Gossypium [17] was “Non-toxic” each time. The inhibition of growth at 75 g/ha in the data set with Amaranthus blitum is more than 80%.
